The source of these data is the EternaBench riboswitch data.

The data set concerns MS2 coat protein. Description: apparent Kd, MS2 coat protein; higher = weaker binding; RNA-MaP array; FMN 200 µM where present. In a few lines:
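Green signal from SNAP-549-labelled MS2 coat protein was normalised to red-channel RNA signal and to the median Fmax of control clusters. The protein was titrated from 0.7 or 1.5 nM, doubling to 3 µM, without and then with constant ligand, over designs transcribed by stalled E. coli RNA polymerase on Illumina sequencing-chip clusters, in 100 mM Tris-HCl pH 7.5, 80 mM KCl, 4 mM MgCl2, BSA, DTT, yeast tRNA and Tween-20. The apparent Kd is the median of filtered per-cluster binding-curve fits.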

The mark [1] stands for this setting: designed as: OFF switch for flavin mononucleotide, no ligand.
The mark [2] stands for this setting: ligand present: flavin mononucleotide, designed as: OFF switch for flavin mononucleotide.
Setting [3] is: designed as: ON switch for flavin mononucleotide, no ligand.
Where [4] appears, read: ligand present: flavin mononucleotide, designed as: ON switch for flavin mononucleotide.

On to “GGGCCCGGUGUGAGGAUAUGGGCCCGGAAACGGGCCCAGAAGGCACAUGAGGAUCACCCAUGUAAGCCGGGCCC”, for which the apparent Kd (usually a dissociation constant that holds for the conditions of the assay) worked out at 15.4 nM under setting [1] and 15.7 nM under setting [2].

In the case of “UGAUCUUGAGUCAGGAUAUGCUGGUAUUUUUACCAGCAGAAGGGACAUGAGGAUCACCCAUGUUCUCACUUUUU”, the “apparent Kd” value by setting is: under setting [1], 10.1 nM; under setting [2], 13.4 nM.

As for “UUUUAACAUGAGGAUCACCCAUGUGAGGAUAUCGAAAUUUAUAUUAAUAUUAUUUUAUCGAGAAGGCACAUUUU”, the “apparent Kd” value runs as follows: under setting [1], 96.1 nM; under setting [2], 124 nM.

Take “GGAGCUACAACCGACGGAUAGAUGCAGGAUAUGCUCACAUGAGGAUCACCCAUGUGCUGAAACUGGCAGAAGGGUAUCACCGCC”: the “apparent Kd” value was 7.83 nM under setting [3] and 4.59 nM under setting [4].

As to “UUUUUGCUAUAUACAUGAGGAUCACCCAUGUCCACUGACAGACAGGAUAUCCUUAGAAACUAGCAGGAGAAGGGUCAGUCAUAC”, the “apparent Kd” value by setting is: under setting [3], 487 nM; under setting [4], 69 nM.

As to “AUAUCUAUGUAAGGAUAUAGAUGGUAUACGCCUCCGACAUGAGGAUCACCCAUGUUAUAUUUUGUCUAGAAGGUACAUUGUCGG”, the “apparent Kd” value was determined as 383 nM under setting [3] and 305 nM under setting [4].

“UGAAAUCAUGUAGGAUAUGCAUGGCGAAGCUACGCAGAAGGACAUGAGGAUCACCCAUGUUAUAGCUACCCAAUUCGGUGGCAA”: the “apparent Kd” value under setting [1] was 56.3 nM and the “apparent Kd” value under setting [2] was 152 nM.

In the case of “ACAUGAGGAUCACCCAUGUAGAAUGAAGAAGGUAGAUACUUGAGGCUCACCCAUGUACAUGGGACUAAGGAUAUUCUAAUAAUU”, the “apparent Kd” value under setting [3] amounted to 42.7 nM and the “apparent Kd” value under setting [4] was determined as 27.7 nM.

On to “CUCAAACAUGAGGAUCACCCAUGUGUUGUCAUGGGAGGAUAUCCCAGUUCGUUGUCGUCGGGAGAAGGCCUAUGUC”, for which the “apparent Kd” value amounted to 65 nM under setting [3] and 29.3 nM under setting [4].

“GGAUAGGACAGAGGAUAUACGUGCUAGAGAUACUAGCAAAAUUUCCUCACAUGAGGAUCACCCAUGUAGAAGGCUGUCCUAUCU”: the “apparent Kd” value runs as follows: under setting [1], 45.2 nM; under setting [2], 882 nM.

Turning to “CCGGCGGGAGGAUAUACAUGAGGAUCACCCAUGUGCUUCAGCUAGGAGACUAGCAUUGGUAGAAGGCCCGCCGG”, the “apparent Kd” value by setting is: under setting [1], 19 nM; under setting [2], 160 nM.

Turning to “UUGCGGUAGGAGAAGGACAGAGGCUUCAUUACAUACAUGAGGAUCACCCAUGUAGGAUAUCCUACCUAACGCGGCCUCCUCCUG”, the “apparent Kd” value runs as follows: under setting [1], 11.1 nM; under setting [2], 19.8 nM.

For the sequence “GCACUUUUAUUUGAACCGUUUCGAACAUGAGGAUCACCCAUGUAGGAUAUGCUAAAAGUUGUGAUGCAGAAGGACAUUAAGUGC”, the “apparent Kd” value was determined as 6.94 nM under setting [1] and 7.5 nM under setting [2].

As to “AAGGACUGUAAUAAUGUAGAAAUACAUGAGGAUCACCCAUGUAAGGAUAUCGUCAGGAAUACUGACGAGAAGGUACAUCAGUCC”, the “apparent Kd” value under setting [2] turned out to be 25.8 nM.

On to “AUUUGAAGGUAGAAGGGUGACAUGAGGAUCACCCAUGUGCGAGCAUCGGACGAAGAUGGCUCGCCACAGGAUAUACCUUCAAAU”, for which the “apparent Kd” value by setting is: under setting [3], 36.7 nM; under setting [4], 46.3 nM.

Regarding “AAAUUUUGUCAAGGAUAUGUAUAAUUGAUUUGAAAACAUGAGGAUCACCCAUGUAUAUUGUGGGAACAGAAGGUGAAUAAGUAA”, the “apparent Kd” value under setting [1] amounted to 209 nM and the “apparent Kd” value under setting [2] stood at 190 nM.

As for “UGUGUUUUUGUGAGGAUAUACUGUUUGUUUUGUUUGUAGAAGGUACAUGAGGAUCACCCAUGUUGUGUUUGGUU”, the “apparent Kd” value stood at 37.5 nM under setting [1] and 29.2 nM under setting [2].

Regarding “UUUUUACGAGGAUAUCGAUUGUGGUACAUGAGGAUCACCCAUGUAUGUGAUAUUGUAUUUCGAGAAGGCGUUCAGU”, the “apparent Kd” value reads like this: under setting [1], 19.3 nM; under setting [2], 17.8 nM.

Regarding “AAUACUUAGUAAGGAUAUACUAGCGAUUAGCUUGUAGAAGGUACAGUCUUAUGUAUAACAUGUUAACAUGAGGAUCACCCAUGU”, the “apparent Kd” value runs as follows: under setting [3], 67.2 nM; under setting [4], 35.1 nM.

Regarding “AGUAAGAUGCAGAAGGUGUUAGCUAGAGCUACGACAUGAGGAUCACCCAUGUACUAGAAACAGUACAAGGAUAUGCAUCUUACA”, the “apparent Kd” value by setting is: under setting [3], 18.1 nM; under setting [4], 6.28 nM.

Take “GUUUUGGGAGGAUAUAUGUGGAUUAUUUUUAUAUGUUAUUUACAUGAGGAUCACCCAUGUAGAAGGUCUAGAGC”: the “apparent Kd” value by setting is: under setting [1], 163 nM; under setting [2], 249 nM.

Take “GUCAGCUCGUGAGGAUAUACAACACUGCUUCGGCAGUGUAUUACGAUCACAUGAGGAUCACCCAUGUAGAAGGCACGAGCUGAU”: the “apparent Kd” value runs as follows: under setting [1], 15.2 nM; under setting [2], 307 nM.

With “GGAGCACACAUUAACAUGAGGAUCACCCAUGUCACAAGACAUGAGGAUAUGGAUCCGAAAAGGAUCCAGAAGGCAUGGUGCUCC”, the “apparent Kd” value by setting is: under setting [3], 657 nM; under setting [4], 28 nM.

As to “GCGCUGCAGCGGUGCACGAGACAUGAGGAUCACCCAUGUGACAGAAGGGACUUGUUAAAGGUAGGUCAGGAUAUGUCUUAAAAG”, the “apparent Kd” value was found to be 190 nM under setting [3] and 59.8 nM under setting [4].

Regarding “GCGUUUUAUGCAGGAUAUUGUAAUUUAUUACUACAAGAAGGGCAAUACAUGAGGAUCACCCAUGUCAGCAUGGUUUUUAAGUUC”, the “apparent Kd” value is, setting by setting: under setting [1], 20.4 nM; under setting [2], 25.9 nM.

Take “UUACUAUUGGAGAAGGGUCGAUCAUAUAGAAUGACAGGAUAUCCAACAUGAGGAUCACCCAUGUGUCACCCAUAUGAGGAUCAC”: the “apparent Kd” value reads like this: under setting [1], 34.3 nM; under setting [2], 52.4 nM.

Regarding “GACUACGAGGGAGGAUAUCCUCAUUAAUUUGGUGGAGAAGGCCCUCUACAUGAGGAUCACCCAUGUAUCGCUAUAGUCAGACAU”, the “apparent Kd” value by setting is: under setting [3], 9.92 nM; under setting [4], 6.95 nM.

Regarding “UAUAAACAUGAGGAUCACCCAUGUGAGGAUAUCUAAACCAGAGCGGAUCUCUGGCCCAAGAGAAGGUGCAUGGU”, the “apparent Kd” value was 34.6 nM under setting [1] and 146 nM under setting [2].

For the sequence “AUCAGCUCGUCAGGAUAUACGUCACUGCGUCAGCAGUGUUGUAAGAUCACAUGAGGAUCACCCAUGUAGAAGGGACGAGCUGAU”, the “apparent Kd” value under setting [1] was determined as 5.91 nM and the “apparent Kd” value under setting [2] was found to be 10.2 nM.

Consider “CUUUAACUACAAUUACAUGAGGAUCACCCAUGUUUUGGGAUGCAGGAUAUGUGGUAUAUUAAUUAACAGAAGGGCAAUAAUUAA”, for which the “apparent Kd” value runs as follows: under setting [3], 40.7 nM; under setting [4], 38.9 nM.

Turning to “GCUGACGAUGUAGGAUAUCUCGACGAUAAGUCGAGAGAAGGACAUGAGGAUCACCCAUGUCUCAAAACGUCAGCGAGGAAACUC”, the “apparent Kd” value came out at 16.4 nM under setting [1] and 17.4 nM under setting [2].

Turning to “AAAAAAAAAAGACAGGAUAUACAAUAUAUUACAUGAGGAUCACCCAUGUUUUUUUUUUAAUUAAAGUAGAAGGGUCAAAAAAAAAA”, the “apparent Kd” value came to 52.2 nM under setting [3] and 40 nM under setting [4].

On to “UACAUUAACAUGAGGAUCACCCAUGUUGGCCAGUCUCACACCAGAAGGCACGUAGAGCACAACAGUGAGGAUAUGGGUGACAUA”, for which the “apparent Kd” value runs as follows: under setting [3], 218 nM; under setting [4], 98.7 nM.

In the case of “GCCUCAUAGUAGAAGGGACUUCGGCUGUUAAGCAUCAUCUCCAUAUCACAUGAGGAUCACCCAUGUCAGGAUAUACUAAGAGGC”, the “apparent Kd” value is, setting by setting: under setting [1], 6.95 nM; under setting [2], 14.4 nM.

With “GGAACUCAUGUAGGAUAUGCAUGGCGAAGCUACGCAGAAGGACAUGAGGAUCACCCAUGUUCUAGCGUCUGGAGACAGAUGCAA”, the “apparent Kd” value came to 174 nM under setting [1] and 126 nM under setting [2].

As for “UGAAACUACGAGAAGGACAUGUGGUCCUUCAGUUACAUGAGGAUCACCCAUGUAGGAUAUCGUAGUUUCAGGAUCGUGAGAUCC”, the “apparent Kd” value under setting [1] was 32.8 nM and the “apparent Kd” value under setting [2] was 11.7 nM.

As to “AUCGUUGGAGGAUAUGCUUGGAAAAAAAAAAAAAAAAAAAAACAUGAGGAUCACCCAUGUAGAAGGUCAAUGGA”, the “apparent Kd” value came to 52.6 nM under setting [1] and 47.2 nM under setting [2].

As for “AAUAUGAGCUGGAAUAAACCUUGAACAUGAGGAUCACCCAUGUAGGAUAUCAGCACGAUAAGUGCUGAGAAGGACAACCAGCUC”, the “apparent Kd” value runs as follows: under setting [1], 13.6 nM; under setting [2], 15.3 nM.

As for “AAAGCAACAUGAGGAUCACCCAUGUAGGAUAUCGCUAUUGUAAUCAUGAAACAUGAUUACAAUAGCGAGAAGGACAUAUGCGGG”, the “apparent Kd” value reads like this: under setting [1], 42.5 nM; under setting [2], 45.2 nM.

As to “GUAGCUAUCGGAGGAUAUGGGUUGCGGAAACGCACAUGAGGAUCACCCAUGUAAAUAAAUAAUUCCUAGAAGGCCGAUAGCUAC”, the “apparent Kd” value worked out at 21 nM under setting [3] and 15 nM under setting [4].

Turning to “CAUUAAUUAAUUAGUUUAUAAAUACAGGAUAUGUUACAUGAGGAUCACCCAUGUUUACAUGGGAUACAGAAGGGUAAAUCAAUA”, the “apparent Kd” value turned out to be 192 nM under setting [1] and 145 nM under setting [2].

Take “UCCUUGUCCUGAGGAUAUCCGUGGUGACCGAAAGGAGAAGGCAGGACAUGAGGAUCACCCAUGUACCCAGAAAACGUGCAGAGU”: the “apparent Kd” value is, setting by setting: under setting [1], 66.5 nM; under setting [2], 458 nM.

With “GGUUCCAACACAGGAUAUGCUAUCCUUUGGGUAGCAGAAGGGUGAAAACAUGAGGAUCACCCAUGUGGAACCGGGCGUGAGCCC”, the “apparent Kd” value reads like this: under setting [3], 412 nM; under setting [4], 46.5 nM.

As to “UUGCACGUCGUAGGAUAUGUAGGAUAUUCCUACAUGAGGAUCACCCAUGUUGACAUGGAAGAAGGACAGAAGGACGAUGUCCAU”, the “apparent Kd” value reads like this: under setting [3], 686 nM; under setting [4], 10.9 nM.

For the sequence “AGAGUGACAGGAUAUUGGAUUCCUAACAUGAGGAUCACCCAUGUAGUACGGUACUACUGUCAAGAAGGGUCACUCU”, the “apparent Kd” value under setting [1] is 75.8 nM and the “apparent Kd” value under setting [2] came out at 68.8 nM.

Turning to “UAGCUCUCGGCAGGAUAUCCUGCAUAAUGUCGAGUCCGCGCCCGGACAUGAGGAUCACCCAUGUAGGAGAAGGGCCCACGGGCG”, the “apparent Kd” value under setting [1] worked out at 28 nM and the “apparent Kd” value under setting [2] was 32.3 nM.

For “GGUGGACAUGAGGAUCACCCAUGUGAGGAUAUCGGCUGGCUAGCGGCUGACGGCUGCUCGAGAAGGCGCAUUGU”, the “apparent Kd” value was determined as 65.8 nM under setting [1] and 84.9 nM under setting [2].

Regarding “ACAAAUUACUACCAGACAUGAGGAUCACCCAUGUCUCCACCCAGAAGGGCGACUCUGAGCACAGCGCAGGAUAUGGGUGUUCCA”, the “apparent Kd” value runs as follows: under setting [3], 59.8 nM; under setting [4], 13.5 nM.
